Source: PubChem (Broad Institute)
CDK5 inh = inhibitors of human CDK5/p35 kinase. Q00535+Q15078. Recombinant CDK5/p35, ADP-Glo luminescence, 60 min. inhibition, % at 10 µM. 0.01% of 330,000 active;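 active means highest replicate inhibition of at least 50% and at least 75% of replicates reaching 50%; inconclusive means only one of the two criteria met; inactive means both criteria failed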
Target sequence (Q00535 whole entry, looked up): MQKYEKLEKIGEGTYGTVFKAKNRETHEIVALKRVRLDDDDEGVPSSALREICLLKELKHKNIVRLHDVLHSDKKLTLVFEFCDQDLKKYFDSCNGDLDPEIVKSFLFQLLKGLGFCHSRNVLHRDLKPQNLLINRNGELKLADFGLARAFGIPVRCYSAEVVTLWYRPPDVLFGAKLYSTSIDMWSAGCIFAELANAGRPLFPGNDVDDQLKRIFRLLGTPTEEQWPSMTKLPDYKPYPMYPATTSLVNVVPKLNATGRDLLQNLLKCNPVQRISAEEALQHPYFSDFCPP
Target sequence (Q15078 whole entry, looked up): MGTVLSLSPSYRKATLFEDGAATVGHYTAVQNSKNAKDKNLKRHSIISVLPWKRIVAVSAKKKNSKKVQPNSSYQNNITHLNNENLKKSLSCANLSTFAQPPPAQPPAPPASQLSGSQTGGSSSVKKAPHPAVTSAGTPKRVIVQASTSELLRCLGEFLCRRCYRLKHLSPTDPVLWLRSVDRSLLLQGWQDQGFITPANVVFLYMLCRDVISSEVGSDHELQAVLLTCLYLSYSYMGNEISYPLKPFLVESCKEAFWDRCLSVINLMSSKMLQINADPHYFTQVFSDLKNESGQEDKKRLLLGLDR
dFosB act-1 = activators of mouse delta FosB homodimer. P13346. purified delta FosB, TAMRA-CDK5 oligo fluorescence polarization; percent of positive-control signal above neutral wells. activation, % at 25 µM. 0.99% of 340,000 active;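 active means mean activation above about 17%, with every replicate also reaching it, limit read from the data, passing the limit was not always enough; inconclusive means only one of the two conditions met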
CAL PDZ FP-1 = blocks peptide binding to the human CAL PDZ domain; Q9HD26; 0.92% of 300,000 active; inhibition, % at 24.9 µM; purified CAL PDZ, TMR-peptide fluorescence polarization, 1 h;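 active means mean inhibition of at least 30% with at least half of replicates also reaching 30%; inconclusive means no clear call, values can overlap the other calls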
CAL PDZ FP-2 = inhibitors of human CAL PDZ peptide binding. Q9HD26. purified CAL PDZ, TMR-peptide fluorescence polarization, 1 h. inhibition, % at 20 µM. 0.02% of 330,000 active. AID 504414;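 active means highest replicate inhibition of at least 40%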
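Read-out basis: mP drop reported as inhibition | Assay system: Tagged CAL PDZ protein CerCALP, purified | Benchmarks: Unlabelled peptide for full inhibition, DMSO wells as neutral | Schedule: 1 h incubation at room temperature before polarization reading | Buffer or medium: Sodium phosphate/NaCl buffer pH 7.4 with TCEP, IgG, Thesit | Doses: Single point, 20 µM | Measured by: Fluorescence polarization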
S100A4 MyoIIA = inhibitors of human S100A4 binding to myosin IIA peptide. 0.14% of 360,000 active. S100A4/TAMRA-MyoIIA peptide fluorescence polarization. AID 652163. inhibition, % at 10.7 µM. P26447;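 active means mean inhibition of at least 70% across replicates, with every replicate also reaching that level; inconclusive means mean inhibition reaches 70% but some replicates fall short; inactive means mean inhibition below 70%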
Target sequence (P26447 whole entry, looked up): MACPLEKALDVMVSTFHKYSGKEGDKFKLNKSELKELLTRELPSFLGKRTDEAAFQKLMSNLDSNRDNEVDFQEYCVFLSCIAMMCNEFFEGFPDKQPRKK
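Material: S100A4 monomer protein | Medium: HEPES pH 7.2 with CaCl2, KCl, NaCl, DTT, Triton | Reagent: Labelled myosin peptide probe, 5 nM | Doses: One dose per compound | Times: 5 min incubation before reading | Benchmarks: Neutral control DMSO, positive control TFP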
Statin myotox sup = protects C2C12 myotubes from simvastatin toxicity; 0.78% of 330,000 active; rescue of ATP level, % at 7.49 µM; AID 602340; ATP luminescence, 48 h; scaled: DMSO 0, geranylgeraniol control 100;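 active means mean ATP rescue above about 67%, or every replicate alone reaching that limit, limit read from the data, passing the limit was not always enough; inconclusive means no clear call, values can overlap the other calls; inactive means mean under the limit and some replicate under it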;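 further: myotubes were challenged with 10 µM simvastatin during compound exposure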
dFosB act-2 = delta FosB (mouse) homodimer activation; shares compounds with dFosB act-1; purified delta FosB, TAMRA-CDK5 oligo fluorescence polarization; normalised: neutral wells 0, positive control 100; activation, % at 24.9 µM; 2,400 tested, under 10 active;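 active means highest replicate activation at or above 34% and every replicate reaching that threshold; inconclusive means meets only one of the two criteria; inactive means meets neither criterion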;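 further: higher polarization means more probe DNA bound by delta FosB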
Hits are given with their value; - = inactive; ? = inconclusive; . = not tested or not shown. An excerpt weighted towards active compounds, which were near 2% of everything screened.

SMILES	CDK5 inh	dFosB act-1	CAL PDZ FP-1	CAL PDZ FP-2	S100A4 MyoIIA	Statin myotox sup	dFosB act-2
CCOc1ccc2nc(N(CCCN(C)C)C(=O)c3ccc4c(c3)CCCC4)sc2c1	-	25.8	-	-	-	.	-
COc1ccc(NC(=O)NNC(=O)c2ccc(Cl)cc2Cl)cc1OC	-	-	-	-	-	-	.
O=C(CN1C(=O)S/C(=C\c2ccc(Cl)cc2)C1=O)NNC(=O)c1ccccc1O	-	26	-	-	.	.	-
C#CCOCCOCCOCCNc1nc(N2CCN(C(=O)[C@H](Cc3ccc(O)cc3)n3cc([C@@H](N)CC(C)C)nn3)CC2)nc(N2CCN(C(=O)[C@H](Cc3cc4ccccc4[nH]3)n3cc([C@@H](N)CC(C)C)nn3)CC2)n1	.	.	.	.	-	.	.
CCNC(=O)Nc1nc2ccccc2s1	-	-	-	-	-	.	.
CC(C)CC#Cc1cnc2c(c1)C(=O)N([C@H](C)CO)C[C@H](C)[C@H](CN(C)C(=O)CCN1CCCCC1)O2	.	.	.	.	-	-	.
Cc1ccc(NC(=O)c2cc(-c3cc(Cl)ccc3O)n[nH]2)cc1C	-	22.3	-	-	-	-	-
CC(Nc1nc(N2CCNCC2)nc2ccccc12)c1ccccc1 (stereo not given)	-	47.9	-	-	-	.	-
Cc1ccc(NC(=O)CCC(=O)NNC(=O)COc2ccc([N+](=O)[O-])cc2)cc1C	-	-	-	-	-	.	.
C=CCn1c(N)cc(=O)nc1SC(CC)C(=O)Nc1ccc(C(C)=O)cc1 (stereo not given)	-	-	-	-	-	-	.
Cc1c(Cl)cccc1NC(=O)NCc1ccccn1	-	-	-	-	-	-	.
COC(=O)COc1ccc(/C=C2\SC(=O)N(CC(=O)Nc3ccccc3F)C2=O)cc1	-	33	.	-	-	-	-
COc1ccc(-n2c(SCC(=O)N3CCc4ccccc43)nnc2-c2c[nH]c3ccccc23)cc1	-	49.3	.	-	-	-	-
COc1cccc(NC(=O)CCc2nnc3ccc(NCc4ccco4)nn23)c1	-	-	-	-	-	-	.
Cn1c(SCC(=O)Nc2ccccc2C(F)(F)F)nc2c(c1=O)SCC2	-	-	-	-	-	-	.
N#Cc1ccccc1NC(=O)CSC1=Nc2ccccc2C2CC=NN12 (stereo not given)	-	-	-	-	-	-	.
Clc1ccc(-c2ccnc(Oc3cc(Cl)ccc3Cl)n2)cc1	-	18.9	-	-	.	-	-
Cc1ccc(O)c(Nc2nc(-c3ccccc3)nc3ccccc23)c1	-	-	.	-	-	-	.
O=C(CN1CCOCC1)N1c2ccccc2Sc2ccc(Cl)cc21	.	.	.	.	-	-	.
O/N=C/c1cccc[n+]1CCCCCC[n+]1ccccc1/C=N/O	-	-	-	-	-	-	.
O=C(COC(=O)c1ccc2c(c1)OCO2)NC1CCS(=O)(=O)C1 (stereo not given)	-	-	-	.	.	-	.
Cc1ccc2nc(N(CCN(C)C)C(=O)c3ccc4ccccc4c3)sc2c1	-	26.5	-	-	.	-	-
CCN(CC)CCN(C(=O)c1ccc(C(=O)c2ccccc2)cc1)c1nc2ccc(OC)cc2s1	-	?	-	-	-	-	.
O=c1[nH]c(/C(Cl)=C/c2cc(Cl)ccc2O)nc2cc(Cl)ccc12	-	31.4	.	-	-	.	-
Cc1ccc(C(=O)CCC(=O)NNC(=O)c2ccccc2O)cc1	-	23	-	-	-	-	-
SMILES	CDK5 inh	dFosB act-1	CAL PDZ FP-1	CAL PDZ FP-2	S100A4 MyoIIA	Statin myotox sup	dFosB act-2
C=CCn1c(SCc2nc3ccccc3c(=O)[nH]2)nc2scc(C3CC3)c2c1=O	-	33	-	-	-	.	-
Cc1ccc2nc(-c3cccc(Br)c3)cc(C(=O)NC3=NCCS3)c2c1	-	44	-	-	-	.	-
COc1ccc(N(CC(=O)NCc2ccco2)S(C)(=O)=O)cc1	-	-	-	-	.	-	.
C[C@@H]1CCCCO[C@H](CN(C)S(=O)(=O)c2ccc(Cl)cc2)[C@@H](C)CN([C@@H](C)CO)C(=O)c2cc(NC(=O)Nc3ccc4c(c3)OCO4)ccc2O1	.	.	.	.	-	.	.
Cc1ccc(NC(=O)C2CCCN(S(=O)(=O)c3ccc4[nH]c(=O)ccc4c3)C2)cc1C (stereo not given)	-	-	-	-	-	-	.
CN(C)CCCN(C(=O)c1ccc(S(=O)(=O)N2CCCCCC2)cc1)c1nc2ccc(F)cc2s1	-	-	-	-	-	-	.
Cc1ccc(-c2cc(C(=O)NC3=NCCS3)c3ccccc3n2)cc1C	-	-	-	-	.	.	.
C#CCOCCOCCOCCNc1nc(N2CCN(C(=O)C(Cc3cc4ccccc4[nH]3)n3cc(C(N)C(C)CC)nn3)CC2)nc(N2CCN(C(=O)C(Cc3cc4ccccc4[nH]3)n3cc(C(N)C(C)CC)nn3)CC2)n1 (stereo not given)	-	?	-	-	.	-	.
CCc1ccc2nc(N(CCCN(C)C)C(=O)c3ccc(S(=O)(=O)N4CCCc5ccccc54)cc3)sc2c1	-	23	-	-	-	-	-
CCc1cc2cc3c(cc2nc1SCC(=O)Nc1cc(C)on1)OCO3	-	49.2	-	-	.	-	-
COc1ccc(-c2cc(C(F)(F)F)nc(SCCC(=O)Nc3cc(C)on3)n2)cc1	-	-	-	-	.	.	.
Cc1cc(C(=O)N/N=C/c2ccc(-c3cccc([N+](=O)[O-])c3)o2)n[nH]1	-	33.2	-	-	-	-	-
COc1ccc(C(=O)Nc2nnc(S(=O)(=O)Cc3ccccc3)s2)cc1	-	23.1	-	-	-	.	-
O=C1NC(=O)c2cc(Br)cc3cccc1c23	-	-	-	.	-	.	.
O=c1[nH]c(CSc2nc3ccccc3s2)nc2ccccc12	-	-	-	-	-	-	.
Cc1ccc(N(CC(=O)NC2CC3CCC2C3)S(C)(=O)=O)cc1C (stereo not given)	-	-	-	-	.	.	.
CCN(CC)c1nc(NN)nc(Nc2ccc(C)c(Cl)c2)n1	-	41.6	-	-	-	.	?
Cc1ccc(C)c(NC(=O)CSc2nnc(NC(=O)C3CC3)s2)c1	-	28	-	-	-	-	-
O=C(NC1=NCCS1)c1cc(-c2cccc(Br)c2)nc2ccccc12	-	31	-	-	.	.	-
Nc1ncnc2c1ncn2[C@@H]1O[C@H](CNS(=O)(=O)CCCCl)[C@@H](O)[C@H]1O	-	-	-	-	-	-	.
COc1ccc(N(CC(=O)N2CCN(c3ccc(Cl)cc3)CC2)S(=O)(=O)c2c(C)n[nH]c2C)cc1	-	77.2	.	-	-	.	-
Cc1noc(C)c1S(=O)(=O)Nc1ccc2c(c1)C(=O)N([C@@H](C)CO)C[C@H](C)[C@H](CN(C)C(=O)Nc1ccc(F)cc1)O2	.	.	.	.	.	-	.
Cc1ccc(NC(=O)c2cc(-c3ccccc3O)n[nH]2)cc1Cl	-	40.7	-	-	-	-	-
Cn1c(SCC(=O)Nc2ccc3c(c2)OCCO3)nnc1-c1ccccn1	-	-	-	-	.	-	.
